Yeast eIF2B: eIF2B (yeast) activity modulation. 27,000 tested, 0.91% active. inhibition, % at 25 µM (by protocol). AID 688. S. cerevisiae eIF2B-epsilon R284H, GCN4-lacZ luminescence;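 active = mutant luminescence inhibited past about 50% while wild type luminescence and mutant growth stay under set limits, limit read from the data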
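Material – yeast eIF2B-epsilon R284H mutant carrying GCN4–beta-galactosidase fusion · Medium – YPD yeast growth medium · Compound – one concentration, 25 µM, 0.25% DMSO · Times – 16 h at 30 °C exposure · Signal – Beta-Glo luminescence plus absorbance at 595 nm · Read-out – % inhibition of reporter signal and growth versus controls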
Yeast growth tox: Inhibitors of S. cerevisiae growth, toxicity; growth inhibition, % at 25 µM (by protocol); S. cerevisiae wild-type growth, A595 turbidity, 16 h; 30,000 tested, 0.3% active;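 active = mutant and wild-type yeast strains alike exhibit over 30% growth inhibition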;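 note: 0% = untreated cell controls and 100% = YPD media blanks without cells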
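System – wild-type and eIF2Bepsilon-R284H mutant S. cerevisiae, screened separately · Measured by – absorbance at 595 nm (turbidity) · Timing – 16 h compound exposure during growth at 30 °C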
Active calls of the source: *; / = not tested or not shown. Compounds with a hit are over-represented: about 1% of the library has one in this group of screens.

SMILES	Yeast eIF2B	Yeast growth tox
CCN(CC)S(=O)(=O)c1cccc2cc(C(=O)O)c(O)cc12	6	17
CCSc1nnc(NC(=O)c2ccccn2)s1	82	66*
COC(=O)C1=NN(c2ccc(C)cc2)C2(S1)SC(C(C)=O)=C(C)N2c1ccccc1 (configuration not stated)	21	-3
Cc1ccc(S(=O)(=O)Oc2ccc(C(c3c(C)[nH][nH]c3=O)c3c(C)[nH][nH]c3=O)cc2)cc1	20	30
O=C1c2cc(S(=O)(=O)NCCCO)ccc2-c2ccc(S(=O)(=O)NCCCO)cc21	12	14
Fc1ccc(-c2cc3nc(-c4ccccc4)cc(N4CCN(CCN5CCOCC5)CC4)n3n2)cc1	-9	31*
CCOC(=O)C1=C(CSc2nc3c(cc2C#N)CN(C)CC3)OC(N)=C(C#N)C1c1ccccc1 (configuration not stated)	18	-6
COc1ccccc1NC(=O)c1oc2ccccc2c1NC(=O)c1cc(OC)c(OC)c(OC)c1	63*	-44
NC(=O)CSC1=Nc2ccccc2C2=NC(CC(=O)NCc3cccs3)C(=O)N12 (configuration not stated)	52*	10
O=C(NC1CCCCC1)Sc1ccc(Cl)cc1	9	41*
O=C(NC(Cc1ccccc1)C(=O)OCC(=O)N1CCc2ccccc21)c1ccco1 (configuration not stated)	52*	-19
Cc1csc(SCC(=O)c2c(N)n(C)c(=O)n(C)c2=O)n1	33	9
Cc1ccc(-c2cc(-c3cccc(F)c3)n[nH]2)c(O)c1	/	30*
COc1ccc(S(=O)(=O)N2CCCCC2C(=O)O)cc1OC (configuration not stated)	50*	-4
CC1(C)CC(=O)c2cc(OCC(=O)NCCCN3CCN(c4ccccc4F)CC3)ccc2O1	52*	-17
Cc1cc(N)n(-c2ccc3ccccc3c2)n1	2	17
CCS(=O)(=O)N1CCCC(C(=O)NCCN(C)Cc2ccccc2)C1 (configuration not stated)	62*	11
CC1(C)CC(=O)c2cc(OCC(=O)N3CCOCC3)ccc2O1	27	4
CCOC(=O)C1CCCN(c2nc(C)nc3c2oc2ccccc23)C1 (configuration not stated)	12	-1
COc1ccccc1-n1c(SCC(=O)Nc2cccc3ccccc23)nc(O)cc1=O	/	22
COc1ccccc1CC(=O)N1CCN(c2cccc(C(F)(F)F)c2)CC1	50*	-14
Cc1cccc(C)c1OCc1nnc2c3cnn(C)c3ncn12	-12	13
O=C(CSc1nc(-c2ccccc2)c(-c2ccccc2)[nH]1)N1CCN(S(=O)(=O)c2ccccc2)CC1	/	13
O=C(C1CCCN(Cc2ccccc2)C1)N1CCc2ccccc2C1 (configuration not stated)	-11	-13
COc1ccc(-c2cc3nc(C)cc(C)n3n2)c(OC)c1	22	15
SMILES	Yeast eIF2B	Yeast growth tox
Nc1ccc2nc(-c3ccccc3)sc2c1	72*	20
COc1ccc(NC(=O)CSc2nnc(Cc3cccn3C)n2-c2ccc(C)cc2)cc1OC	12	-1
O=C1C(=O)c2ccc(-c3ccccc3)cc2-c2ccccc21	43	38
O=C(Nc1cc(Cl)ccc1O)C1CCCO1 (configuration not stated)	17	/
O=C(CCC1=NS(=O)(=O)c2ccccc2N1)NC1CCCCCCC1	22	-6
CCOC(=O)C1(C)/C(=N/Nc2ccccc2Cl)C(=O)C(=O)N1c1ccccc1 (configuration not stated)	/	-2
CC(=O)Nc1ccc(NS(=O)(=O)c2ccc3ccccc3c2)cc1	19	27
CCOC(=O)c1c(NC(=O)c2c(Br)cnn2CC)sc(C)c1C	26	-17
COc1cccc(C2NC(CC(C)C)(C(=O)O)C3C(=O)N(Cc4ccccc4)C(=O)C23)c1O (configuration not stated)	52*	18
COc1cc(-c2noc(CCCC(=O)NCc3ccccc3)n2)cc(OC)c1OC	/	6
CC(C)(C)C(=O)Cn1c(=N)n(Cc2ccccc2Cl)c2ccccc21	/	3
Cc1cc(Cl)c(S(=O)(=O)N2CCN(c3ccc(F)cc3)CC2)cc1OCC(=O)NC1CCCCC1	20	8
O=C(Nc1ccccn1)c1cc2ccccc2o1	57*	/
CN(C(=S)Nc1ccc(F)cc1)C1(c2ccccc2Cl)CCCCC1=O (configuration not stated)	/	18
COc1ccc(CCNC(=O)c2c[nH]c3ccccc3c2=O)cc1OC	4	7
Cn1cc(SCC(=O)Nc2nc3ccccc3s2)c2ccccc21	-4	0
CCCc1cc(NCC2CCCO2)n2c(nc3ccccc32)c1C#N (configuration not stated)	25	-18
Cc1cc(NC(=O)C(=O)NCCN2CCN(C(=O)c3cccs3)CC2)ccc1Br	-35	-30
Cc1cc(NC(=O)CN2CCCCC2C)no1 (configuration not stated)	2	9
Clc1ccc(Nc2nc(-c3cccnc3)cs2)cc1	20	5
CC(C)OP(=O)(OC(C)C)C(NC(=O)c1ccc(Br)cc1)c1ccccc1 (configuration not stated)	16	18
CCOC(=O)C1=C(N)N2C(=O)C(C)SC2=C(C(=O)OC)C1c1ccccc1OC (configuration not stated)	/	69*
CCOC(=O)Cn1c(=O)c2c(nc3n2CCN3Cc2ccccc2)n(C)c1=O	53*	4
COC(=O)c1cc2c(=O)n3ccccc3nc2n(C)c1=N	0	32*
Cn1c(SCC(=O)OC2CCCCC2)nnc1-c1ccco1	6	-34
SMILES	Yeast eIF2B	Yeast growth tox
Cc1c(C)n(CC(O)CN2C(=O)c3ccccc3S2(=O)=O)c2ccccc12 (configuration not stated)	/	29
CCSc1nnc(NC(=O)c2csc3c2CCCC3)s1	-3	/
O=C(Nc1ccon1)c1cc2ccccc2oc1=O	20	23
Cn1c(SCC(=O)NC(=O)NCc2ccco2)nnc1C(F)(F)F	12	15
COCCOC(=O)CC1=NC(=O)CS1	1	21
CC1Cc2ccccc2N1C(=O)c1cc2c(=O)n3ccccc3nc2n1C (configuration not stated)	-5	-2
CC(=O)c1cccc(-n2nnnc2SCC(=O)Nc2ccccc2N2CCCCC2)c1	19	7
COc1ccc(N/N=C(/N=Nc2nc(C)cc(=O)[nH]2)c2ccccc2)cc1	13	-27
O=c1c(Cl)c(N2CCCCC2)cnn1-c1nc2ccccc2[nH]1	73*	-4
CCCCCCCCCCn1c2c(c(=N)c3c1CCC3)CCC2	/	79*
c1ccc2[nH]c(CSc3nc4ccccc4o3)nc2c1	-1	15
Cc1cccnc1Nc1nc(-c2ccc(O)cc2)cs1	/	36*
CCOC(=O)C1CCCN(C(=O)c2cc3c(C)nc4ccccc4c3o2)C1 (configuration not stated)	65*	-27
Cc1ccc(Cl)cc1NC(=O)COC(=O)C12CC3CC(CC(C3)C1)C2	31	4

Compound activity (PubChem)
